Series [1] addresses T1, Hexokinase (Trypanosoma cruzi, UniProt Q8ST54).
T1 sequence (Q8ST54 whole entry): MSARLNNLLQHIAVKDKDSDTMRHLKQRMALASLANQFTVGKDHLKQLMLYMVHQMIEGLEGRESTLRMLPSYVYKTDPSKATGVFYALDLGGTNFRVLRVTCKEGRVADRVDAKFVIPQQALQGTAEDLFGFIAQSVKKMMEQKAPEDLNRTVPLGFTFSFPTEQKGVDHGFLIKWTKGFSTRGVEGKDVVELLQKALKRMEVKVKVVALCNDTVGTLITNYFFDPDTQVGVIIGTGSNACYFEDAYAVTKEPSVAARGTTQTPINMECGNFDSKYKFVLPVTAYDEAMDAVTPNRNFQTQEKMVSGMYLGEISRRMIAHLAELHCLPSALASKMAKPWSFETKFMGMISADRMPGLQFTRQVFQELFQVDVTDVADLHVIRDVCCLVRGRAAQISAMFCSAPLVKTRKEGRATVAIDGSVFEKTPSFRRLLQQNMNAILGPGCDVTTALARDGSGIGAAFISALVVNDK
Nature of the series: Inhibitory activity against Trypanosoma cruzi hexokinase. A digest of the protocol:
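Native glycosomal T. cruzi hexokinase, purified by a previously described procedure. Activity was followed as NADPH formation at 340 nm, coupled to D-glucose-6-phosphate dehydrogenase. Inhibition was reported as IC50.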

Series [2] has as its system Dictyostelium discoideum. Kind of series: Cytotoxicity to Dictyostelium discoideum. In kind it is functional, organism-based.
Series [3] has as its system Trypanosoma cruzi. Kind of series: Growth inhibition of Trypanosoma cruzi intracellular amastigotes. In kind it is functional, organism-based.
Series [4] relates to KB. Nature of the series: Cytotoxicity in human nasopharyngeal carcinoma KB cell line. The series is classed as functional. The settings on record: read-out: LD50 (the source's name). In a few lines:
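Human nasopharyngeal carcinoma KB cells were exposed to bisphosphonates up to a highest tested level of 300 µg mL-1. […] The therapeutic index was KB LD50 divided by TcHK IC50.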

The test system of series [5] is TcHK. Kind of series: Therapeutic index TI=LD50(KB)/IC50(TcHK). The note with it: human.
Where [6] appears, read: KB cells (cytotoxicity) versus TcHK enzyme.

Some results are limits rather than exact numbers.

On to `Cc1cc(-c2cccc(CC(O)(P(=O)(O)O)P(=O)(O)O)c2)c(F)cc1F`, for which, in series [1], the IC50 was 2.29 µM. In other words, the single-digit micromolar range.

As for `O=P(O)(O)C(O)(Cn1cnc2ccccc21)P(=O)(O)O`, the IC50 in series [2] was 2 µM; in series [1] it was at least 300 µM.

Take `CCn1c2ccccc2c2cc(NC(P(=O)(O)O)P(=O)(O)O)ccc21`: the IC50 in series [3] amounted to 2.2 µM; in series [2] it was 2050 µM; in series [1], 0.81 µM. Besides, the CC50 in series [4] was determined as 698 µM.

On to `O=P(O)(O)C(Nc1cccc(Br)c1)P(=O)(O)O`, for which the CC50 in series [4] is at least 771 µM. The selectivity ratio in series [5] is at least 812. Also, the results for the IC50 in series [2] and in series [1] were 112 µM and 0.95 µM, respectively.

For `O=P(O)(O)C(Nc1cccc(-c2ccc(F)c(F)c2)c1)P(=O)(O)O`, in series [4], the CC50 was at least 791 µM. For the same compound, the selectivity ratio in series [5] (setting [6]) was at least 285. In addition, the IC50 in series [2] turned out to be 77 µM; in series [1], 2.75 µM.

`O=P(O)(O)C(Nc1ccc(F)c(-c2ccccc2)c1)P(=O)(O)O` displayed an IC50 in series [1] of 3.63 µM.

Take `O=P(O)(O)C(CNc1cccc(-c2ccccc2)c1)P(=O)(O)O`: in series [4], the CC50 was at least 560 µM. The selectivity ratio in series [5] (setting [6]) was at least 162. Moreover, the IC50 in series [2] stood at 62 µM; in series [1], 3.47 µM.

For `O=P(O)(O)C(O)(c1cccc(-c2ccccc2)c1)P(=O)(O)O`, in series [4], the CC50 turned out to be 797 µM. For the same compound, in series [5], the selectivity ratio came to 23. Also, the IC50 in series [2] was found to be 103 µM; in series [1], 34.7 µM.

For `O=[N+]([O-])c1cccc(NC(P(=O)(O)O)P(=O)(O)O)c1` [(3-NITROPHENYLAMINO)METHYLENEDIPHOSPHONIC ACID], the CC50 in series [4] is at least 635 µM. In addition, the selectivity ratio in series [5] (setting [6]) was at least 266. For the same compound, the figures for the IC50 in series [2] and in series [1] were 78 µM and 2.4 µM, respectively.

As for `CCCCCCCCCC(O)(P(=O)(O)O)P(=O)(O)O`, the CC50 in series [4] is at least 892 µM. The same compound returned an IC50 in series [2] of 10 µM.

For the compound `COc1ccc(NC(P(=O)(O)O)P(=O)(O)O)cn1`, the CC50 in series [4] was determined as 302 µM. Moreover, in series [5] (setting [6]), the selectivity ratio is at most 1. Further, the IC50 in series [2] was 52 µM; in series [1], at least 300 µM.

Take `C[C@H](NC(P(=O)(O)O)P(=O)(O)O)c1cccc2ccccc12`: the IC50 in series [2] is 7 µM; in series [1], at least 300 µM.

`O=P(O)(O)C(O)(Cc1cccnc1)P(=O)(O)O` [RISEDRONIC ACID]: the CC50 in series [4] was found to be 822 µM. The compound further returned an IC50 in series [1] of at least 300 µM.

As for `Cc1cccnc1NC(P(=O)(O)O)P(=O)(O)O`, in series [4], the CC50 amounted to 840 µM. Also, the IC50 in series [2] was 3 µM; in series [1] it was 45.7 µM.

As for `O=P(O)(O)C(O)(Cn1cnc(-c2ccccc2)c1)P(=O)(O)O`, the IC50 in series [2] was 122 µM; in series [1], 1.82 µM.

In the case of `CN(CCOc1ccccc1)CCC(O)(P(=O)(O)O)P(=O)(O)O`, in series [4], the CC50 amounted to 311 µM. For the same compound, the IC50 in series [2] is 2 µM; in series [1] it was at least 300 µM.

Consider `CCCNC(P(=O)(O)O)P(=O)(O)O` [(PROPYLAMINO)METHYLENEDIPHOSPHONIC ACID], for which the CC50 in series [4] is 457 µM. Besides, the selectivity ratio in series [5] (setting [6]) was at most 1.5. Also, the IC50 in series [2] is 4 µM; in series [1], at least 300 µM.

With `O=P(O)(O)C(Nc1cccc(-c2ccccc2)c1)P(=O)(O)O`, the IC50 was found to be 47 µM in series [3], 211 µM in series [2] and 1.95 µM in series [1]. Further, the CC50 in series [4] turned out to be 827 µM.

In the case of `O=P(O)(O)C(NC1CC1)P(=O)(O)O` [(CYCLOPROPYLAMINO)METHYLENEDIPHOSPHONIC ACID], in series [4], the CC50 is 242 µM. In addition, the selectivity ratio in series [5] (setting [6]) was at most 0.8. The IC50 was 30 µM in series [2] and at least 300 µM in series [1].

On to `O=c1ccc(-c2cccc(CC(O)(P(=O)(O)O)P(=O)(O)O)c2)c[nH]1`, for which the IC50 in series [1] is at least 300 µM.

`Cc1cccc(Cc2ccc[n+](CC(O)(P(=O)(O)O)P(=O)(O)O)c2)c1`: the CC50 in series [4] was 728 µM. For the same compound, the selectivity ratio in series [5] (setting [6]) was at most 2.4. The half-maximal inhibitory concentration (IC50) was 889 µM in series [2] and at least 300 µM in series [1].

As to `CC1CCN(C(P(=O)(O)O)P(=O)(O)O)CC1`, the CC50 in series [4] stood at 446 µM. Besides, the selectivity ratio in series [5] (setting [6]) was at most 1.5. The IC50 in series [2] is 2 µM; in series [1], at least 300 µM.

With `CCCCCCCc1ccc(NC(P(=O)(O)O)P(=O)(O)O)cc1`, the CC50 in series [4] was 211 µM. In addition, the IC50 in series [2] amounted to 10 µM; in series [1] it was 1.45 µM.

`O=P(O)(O)C(Nc1ccc(Cl)cc1Cl)P(=O)(O)O` [2,4-DICHLOROPHENYLAMINOMETHYLENEBISPHOSPHONIC ACID]: the IC50 in series [1] was at least 300 µM.

For `CC(C)(C)c1cccc(NC(P(=O)(O)O)P(=O)(O)O)c1`, the IC50 in series [2] was 75 µM; in series [1], at least 300 µM.

As to `C[N+](C)=c1ccn(CC(O)(P(=O)(O)O)P(=O)(O)O)cc1`, the IC50 in series [2] is 30 µM; in series [1], at least 300 µM.

In series [1], `CCOC(=O)C(Cc1cccc(-c2ccccc2)c1)P(=O)(O)O` (centres undefined) yielded a half-inhibitory concentration (IC50) of at least 300 µM.

In series [1], `O=P(O)(O)C(O)(CC12CC3CC(CC(C3)C1)C2)P(=O)(O)O` registered an IC50 of at least 300 µM.

On to `O=P(O)(O)C(O)(C[n+]1ccccc1)P(=O)(O)O`, for which the CC50 in series [4] is at least 1060 µM. The figures for the IC50 in series [2] and in series [1] were 3 µM and at least 300 µM, respectively.

As for `CCCCN(CC)C(P(=O)(O)O)P(=O)(O)O` [(BUTYL(ETHYL)AMINO)METHYLENEDIPHOSPHONIC ACID], in series [4], the CC50 is at least 1060 µM. Besides, the IC50 in series [2] was 4 µM; in series [1] it was at least 300 µM.

As for `O=P(O)(O)CNc1cccc(-c2ccccc2)c1`, the IC50 in series [1] is at least 300 µM.

For `O=P(O)(O)C(Nc1cccc(-c2ccc(O)nc2)c1)P(=O)(O)O`, in series [1], the half-maximal inhibitory concentration (IC50) was at least 300 µM.

Turning to `O=P(O)(O)C(O)(Cc1ccncc1)P(=O)(O)O`, in series [4], the CC50 amounted to 1040 µM. This compound also displayed an IC50 in series [1] of 12.6 µM.

Regarding `COCc1cccc(NC(P(=O)(O)O)P(=O)(O)O)c1`, the CC50 in series [4] is at least 964 µM. In addition, the selectivity ratio in series [5] is above 237. The IC50 in series [2] turned out to be 253 µM; in series [1], 4.07 µM.

Regarding `O=P(O)(O)C(Nc1cccc(CO)c1)P(=O)(O)O`, the CC50 in series [4] was at least 980 µM. Also, the selectivity ratio in series [5] was at least 67. Further, the IC50 was 351 µM in series [2] and 14.8 µM in series [1].

Regarding `O=P(O)(O)C(Cc1cccc(-c2ccccc2)c1)S(=O)(=O)O` (centres undefined), the IC50 in series [1] was at least 300 µM.

With `O=P(O)(O)C(O)(C[n+]1cccc(-c2ccccc2)c1)P(=O)(O)O`, in series [4], the CC50 was found to be 12 µM. Also, the selectivity ratio in series [5] (setting [6]) was at most 0.04. In addition, the figures for the IC50 in series [2] and in series [1] were 3 µM and at least 300 µM, respectively.

Take `O=P(O)(O)C(CN[C@@H](CO)c1ccccc1)P(=O)(O)O`: the IC50 in series [1] is at least 300 µM.

Consider `O=P(O)(O)C(Nc1ncccc1OCc1ccccc1)P(=O)(O)O`, for which the CC50 in series [4] was at least 765 µM. For the same compound, the IC50 in series [2] is 1 µM; in series [1], at least 300 µM.

The record behind these values is ChEMBL document CHEMBL1148603, “Inhibition of Trypanosoma cruzi hexokinase by bisphosphonates” (J Med Chem, 2006).
